# High-throughput results from PubChem BioAssay.
# OX1R antag-1 – antagonists of human orexin 1 receptor; O43613; CHO/OX1R cells, Fluo-8 calcium fluorescence, orexin A; inhibition, % at 5 µM; 0.43% of 330,000 active;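 active = inhibition above its plate's threshold, mean inhibition of all tested compounds on the plate plus 3 SD, cut at about 37% in these data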
# zfTRPN1 agonist – agonists of zebrafish TRPN1 channel; HEK293 zebrafish TRPN1-YFP, Fluo-8 calcium fluorescence; 100% = response to 87 µM carbachol; activation, % at 3 µM; 0.18% of 220,000 active;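 active = activation above its plate's cutoff, the mean activation of test wells on that plate plus 3 SD, cut at about 19% in these data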
#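 Control set: carbachol 87 µM as high control, DMSO as low control; system: HEK293 stable line with zebrafish TRPN1-YFP; read-out: % activation versus carbachol response; detection: intracellular calcium fluorescence with Fluo-8; doses: single test compound dose, 3 µM nominal, 0.3% DMSO; schedule: dye 1 h 37 °C plus 30 min RT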
# CHO parental Ca – counter-screen for OX1R antagonists: effect in parental CHO cells | parental CHO-K1, ATP-induced calcium, Fluo-8 fluorescence | inhibition, % at 5.6 µM | 0.63% of 330,000 active | AID 463079;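 active = inhibition above that plate's mean sample inhibition plus 3 SD, cut at about 26% in these data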
#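 Assay system: parental CHO cells; Read-out basis: percent inhibition of ATP-evoked calcium rise, normalized to controls; Benchmarks: ATP and no-ATP DMSO wells; Compound dosing: single nominal dose of 5.6 µM per compound; Signal: Fluo-8 calcium dye fluorescence; Also added: ATP as calcium-mobilizing challenge; Repeats: singlicate.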
# TRPML3 agonist – human mucolipin-3 channel agonism; Q8TDD5; HEK293 TRPML3-YFP, Fluo-8 calcium fluorescence; 100% = the carbachol control signal; activation, % at 3 µM; 0.29% of 220,000 active;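 active = activation above its plate's cutoff, the mean activation of the plate's test wells plus 3 SD, cut at about 12% in these data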
# Target sequence (Q8TDD5 whole entry, looked up): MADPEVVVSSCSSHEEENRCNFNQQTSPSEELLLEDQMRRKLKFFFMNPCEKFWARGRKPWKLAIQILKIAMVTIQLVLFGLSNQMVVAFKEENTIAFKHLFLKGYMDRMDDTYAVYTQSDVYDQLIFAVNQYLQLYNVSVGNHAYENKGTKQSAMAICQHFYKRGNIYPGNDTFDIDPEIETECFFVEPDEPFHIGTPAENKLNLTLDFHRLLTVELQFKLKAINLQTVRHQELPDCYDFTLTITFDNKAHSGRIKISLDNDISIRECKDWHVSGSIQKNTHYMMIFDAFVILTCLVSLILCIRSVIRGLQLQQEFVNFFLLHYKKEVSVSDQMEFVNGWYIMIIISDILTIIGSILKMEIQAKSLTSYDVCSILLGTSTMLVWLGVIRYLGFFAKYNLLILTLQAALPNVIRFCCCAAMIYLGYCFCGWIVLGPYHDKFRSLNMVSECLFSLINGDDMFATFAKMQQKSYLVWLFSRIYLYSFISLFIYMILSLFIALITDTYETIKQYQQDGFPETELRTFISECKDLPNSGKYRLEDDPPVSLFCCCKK
#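 system = HEK293 cells stably carrying human TRPML3-YFP | doses = one concentration, 3 µM nominal, 0.3% DMSO | timing = dye loading 1 h 37 °C then 30 min ambient, 125 s read | detection = Fluo-8 calcium dye fluorescence, ex 470-495, em 515-575 nm | benchmarks = high control carbachol 87 µM, low control DMSO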
# OX1R antag-2 – OX1R (human) antagonism. O43613. OX1R-expressing cells, FRET antagonist read-out. inhibition, % at 6.6 µM. 1.8% of 330,000 active; in the data active = inhibition mostly above about 38%, no sharp cut-off; inactive = mostly below about 40%
# GPR7 antag – antagonists of human GPR7 (neuropeptides B/W receptor 1); P48145; GPR7-expressing cells, fluorescence antagonist assay; inhibition, % at 4.4 µM; 1.1% of 290,000 active; AID 1861; in the data active = inhibition above about 16%, passing the limit was not always enough;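 also: cells stimulated with the agonist NPW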
# A number is an active result; n = inactive; x = not tested or not shown. A selection: hits, their analogues and other compounds. The true share with any hit is near 3.2%.
SMILES,OX1R antag-1,zfTRPN1 agonist,CHO parental Ca,TRPML3 agonist,OX1R antag-2,GPR7 antag
C/C(=N\NC(=O)CCc1c[nH]c2ccccc12)c1ccc([N+](=O)[O-])cc1,n,n,n,n,59,n
COc1ccc(N(CC(=O)Nc2ccc(OC)c(OC)c2)S(=O)(=O)c2ccccc2)cc1Cl,n,x,n,x,n,n
CCCCCn1c2c(c(=N)c3ccccc31)CCC2,n,n,n,n,n,n
N=c1c(C(=O)NCc2ccco2)cc2c(=O)n3ccccc3nc2n1Cc1ccc(Cl)cc1,n,n,n,n,n,n
Cc1ccc(C(=O)NC(C)c2nc3ccccc3n2CC(=O)Nc2c(C)cc(C)cc2C)cc1 (centres undefined),n,n,n,n,n,n
COc1cc(OC)c2cc(C(=O)N/N=C/c3ccccc3O)[nH]c2c1,n,x,n,x,62,n
CCCOC(=O)c1ccc(NC(=O)c2cc(Cl)ccc2OC)cc1,n,n,n,n,66,n
CCn1c(C)csc1=NC(=O)c1ccccc1,n,n,n,n,76,n
COc1cccc2c(=O)c3ccccc3oc12,n,n,n,n,62,n
C#CCOCCOCCOCCNc1nc(N2CCN(C(=O)CCCCCCCCCCNC(=O)Cn3cc(CCCCCN)nn3)CC2)nc(N2CCN(C(=O)CCCCCCCCCCNC(=O)Cn3cc(C[C@@H](C)O)nn3)CC2)n1,n,x,41.5,x,n,x
O=C(NCC(=O)N1CC=C(c2ccccc2)CC1)c1ccc(F)cc1,n,x,n,x,n,x
[S-]C(=Nc1ccc(Cl)cc1)N[n+]1ccccc1,n,n,n,n,n,n
Cc1ccc(CNC(=O)c2ccc(NC(=O)CCS(=O)(=O)c3cccs3)cc2)cc1,n,n,98,n,n,n
CN(C)c1ccnc(Nc2ccc(O)cc2)c1C#N,n,n,n,n,n,n
Cc1cc(C)c2c(N)c(C(=O)N/N=C/c3ccccc3)sc2n1,n,n,n,n,43,n
Cc1ccc(C)c(-c2csc(NC(=O)c3c(C)noc3C)n2)c1,n,x,n,x,n,x
Oc1cc(NCCc2cccnc2)cc2cccnc12,n,x,n,x,66.4,x
O=C1c2cccc(OCC(=O)N3CCCc4ccccc43)c2CCN1Cc1ccccc1,n,n,n,n,n,22
Cc1csc(SC(C)C(=O)NCC2CCCCC2)n1 (centres undefined),n,n,n,n,n,n
COc1ccc(S(=O)(=O)N(C)c2ccc(OC(=O)C(C)Oc3ccc(F)cc3)cc2)cc1 (centres undefined),n,x,n,x,n,x
O=C(CSc1nnnn1-c1ccccc1)Nc1ccc(Cl)cc1,n,n,n,n,n,n
Oc1ccc(Br)cc1-c1cc(-c2ccc(Cl)cc2)n[nH]1,n,n,50,n,n,n
CC1CCc2[nH]c3ccc(C(=O)N4CCCC(C(F)(F)F)C4)cc3c2C1 (centres undefined),n,x,n,x,n,x
COc1ccc(NC(=O)Cc2ccccc2)cn1,n,n,n,n,n,n
COc1ccc(CCN2C(=O)c3ccccc3NC2c2cc(Cl)c(O)c(OC)c2)cc1 (centres undefined),n,x,n,x,n,n
SMILES,OX1R antag-1,zfTRPN1 agonist,CHO parental Ca,TRPML3 agonist,OX1R antag-2,GPR7 antag
CCOC(=O)c1c(/N=C/c2cc([N+](=O)[O-])ccc2O)sc(C)c1C,n,n,n,n,n,23
N=c1sccn1CC(=O)Nc1ccc(SC(F)F)cc1,n,n,n,n,n,n
O=C(CSc1nc2ccccc2c(=O)n1-c1ccccc1)NCc1ccc2c(c1)OCO2,n,n,n,n,n,n
Cc1ccc(S(=O)(=O)NC(=O)COc2ccccc2C)c(C)c1,n,x,n,x,n,n
Cc1ccc(C(=O)C[n+]2cccc3cc(C)ccc32)cc1,n,n,n,n,n,n
O=C(CSc1nnc(-c2ccccc2F)o1)Nc1ccc(N2CCOCC2)cc1,n,x,n,x,n,x
CN(Cc1ccccc1)C(=O)CSc1nc2ccccc2c(=O)n1Cc1ccco1,n,n,n,n,34,n
C=C1N(C)c2cc([N+](=O)[O-])c(N)cc2C1(C)C,n,n,n,n,56,n
O=C(NC1CCN(Cc2ccccc2)CC1)c1ccc(S(=O)(=O)NCc2ccco2)cc1,n,n,n,n,n,n
COc1ccc(NC(=O)c2ccc(C(=O)Nc3ccc(OC)cc3OC)cc2)c(OC)c1,n,n,n,n,n,n
CC1CCN(C(=O)C(C)NCc2ccc(F)cc2)CC1 (centres undefined),n,x,n,x,n,n
O=C(CCc1nc(-c2ccc(Cl)cc2)no1)NC1CCCCC1,n,x,n,x,n,n
Cc1ccc(S(=O)(=O)NCc2ccncc2)c(C)c1C,n,n,41,n,n,n
c1ccc2[nH]c3cc4ncnc4cc3nc2c1,n,n,n,n,70,n
CCOC(=O)COc1cc([N+](=O)[O-])cc2cccnc12,n,n,n,n,42,n
O=c1ccc2ccc(Oc3ccc([N+](=O)[O-])cc3[N+](=O)[O-])cc2o1,n,n,n,n,85.3,n
O=[N+]([O-])c1ccc(NCCNCCOc2nonc2-c2ccccc2)c([N+](=O)[O-])c1,n,n,n,n,43,n
CCn1c(=NC(=O)CS(=O)(=O)c2ccc(F)cc2)sc2cccc(OC)c21,n,x,n,x,n,x
C/C(=N\NC(=O)Cn1cc([N+](=O)[O-])cn1)c1ccc(O)cc1,n,n,n,n,n,n
O=C(c1ccco1)N1CCN(S(=O)(=O)c2ccc([N+](=O)[O-])cc2)CC1,n,n,n,n,63.5,n
CCCNC(=O)Cn1c(=O)/c(=C\c2ccc(-c3ccc([N+](=O)[O-])cc3)o2)s/c1=C\C(=O)C(C)(C)C,75,n,59,n,n,n
O=[N+]([O-])c1cnc2ccccc2c1,n,n,n,n,71,n
Nc1nc(-c2cc3ccccc3o2)cs1,n,n,n,n,n,n
COc1ccc(OC)c(NC(=O)c2ccc(-c3csc(C)n3)cc2)c1,n,x,n,x,51,n
Cn1cc(CN2CCC(N3CCNC(=O)CC3)CC2)c(-c2ccccc2F)n1,n,n,n,n,n,n
COc1ccccc1CNC(=O)CSc1ccc(-c2cccs2)nn1,n,n,n,n,59,n
CCOC(=O)COn1c(=O)c(-c2ccc(OC)cc2)[n+]([O-])c2ccccc21,n,x,n,x,45.9,n
CC1=Nc2ccccc2/C1=C\c1sc(Nc2ccc(C)cc2)nc1O,n,n,n,n,n,19
N#Cc1c(N2CCSCC2)nsc1-c1ccccc1Cl,x,x,x,x,x,n
